The test system of data set [1] is U-251. The data set can be described thus: Antiproliferative activity against human U251 cells after 48 hrs by sulforhodamine B assay. It is filed as functional. Conditions: U-251, 48 h. The gist of the method:
(§1)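 Tumor cells grown in RPMI 1640 with 5% fetal bovine serum, with penicillin/streptomycin in experimental cultures. Exposed in 96-well plates to samples in DMSO/RPMI at 0.25, 2.5, 25 and 250 µg/mL, 37 °C, 5% CO2, 48 h. Fixed with 50% trichloroacetic acid before (T0) and after treatment, protein stained with sulforhodamine B and read at 540 nm. GI50, TGI and LC50 in µg/mL from dose-response curves by non-linear regression.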
In general terms: The SRB assay estimates cell density from bound dye.

The subject of data set [2] is MCF7. The data set can be described thus: Antiproliferative activity against human MCF7 cells after 48 hrs by sulforhodamine B assay. It is filed as functional. The note with it: MCF7, 48 h. A digest of the protocol:
as §1

Data set [3] relates to NCI/ADR-RES. In words: Antiproliferative activity against human NCI/ADR-RES cells after 48 hrs by sulforhodamine B assay. It is filed as functional. A digest of the protocol:
as §1

Data set [4] concerns 786-0. In words: Antiproliferative activity against human 786-0 cells after 48 hrs by sulforhodamine B assay. Format: functional. Conditions: 786-0, 48 h. A digest of the protocol:
as §1

Data set [5] relates to NCI-H460. The data set can be described thus: Antiproliferative activity against human NCI-H460 cells after 48 hrs by sulforhodamine B assay. Format: functional. The note with it: NCI-H460, 48 h. A digest of the protocol:
as §1

The nature of data set [6]: Antiproliferative activity against human PC3 cells after 48 hrs by sulforhodamine B assay. Format: functional. Conditions: PC-3, 48 h. A digest of the protocol:
as §1

Data set [7] can be described thus: Antiproliferative activity against human OVCAR3 cells after 48 hrs by sulforhodamine B assay. Conditions: OVCAR-3, 48 h. It is filed as functional. A digest of the protocol: as §1
For data set [8], the system named is HaCaT. In words: Cytotoxicity against human HaCaT cells after 48 hrs by sulforhodamine B assay. It is filed as cell-based.
The test system of data set [9] is U-251. The data set can be described thus: Antiproliferative activity against human U251 cells assessed as tumor growth inhibition after 48 hrs by sulforhodamine B assay. The note with it: U-251, 48 h. Format: functional. A digest of the protocol: as §1
In data set [10] the test system is MCF7. The data set can be described thus: Antiproliferative activity against human MCF7 cells assessed as tumor growth inhibition after 48 hrs by sulforhodamine B assay. Format: functional. Conditions: MCF7, 48 h. The gist of the method: as §1
For data set [11], the system named is NCI/ADR-RES. In words: Antiproliferative activity against human NCI/ADR-RES cells assessed as tumor growth inhibition after 48 hrs by sulforhodamine B assay. Format: functional. A digest of the protocol:
as §1

Data set [12] deals with 786-0. In words: Antiproliferative activity against human 786-0 cells assessed as tumor growth inhibition after 48 hrs by sulforhodamine B assay. It is filed as functional. Conditions: 786-0, 48 h. The gist of the method:
as §1

Data set [13] deals with NCI-H460. The data set can be described thus: Antiproliferative activity against human NCI-H460 cells assessed as tumor growth inhibition after 48 hrs by sulforhodamine B assay. Format: functional. Conditions: NCI-H460, 48 h. A digest of the protocol:
as §1

Data set [14] can be described thus: Antiproliferative activity against human PC3 cells assessed as tumor growth inhibition after 48 hrs by sulforhodamine B assay. The note with it: PC-3, 48 h. It is filed as functional. The gist of the method:
as §1

Data set [15] is described as follows: Antiproliferative activity against human OVCAR3 cells assessed as tumor growth inhibition after 48 hrs by sulforhodamine B assay. The note with it: OVCAR-3, 48 h. It is filed as functional. A digest of the protocol:
as §1

The subject of data set [16] is HaCaT. In words: Cytotoxicity against human HaCaT cells assessed as tumor growth inhibition after 48 hrs by sulforhodamine B assay. Format: cell-based. The gist of the method:
(§2)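 Non-tumor lines (human HaCaT keratinocytes; Vero) in RPMI 1640 with 5% FBS, with penicillin/streptomycin added to experimental cultures. 48 h exposure at 0.25–250 µg/mL (DMSO/RPMI), 37 °C, 5% CO2. TCA fixation at time zero and at end, sulforhodamine B protein stain, absorbance 540 nm. TGI (total growth inhibition) from non-linear regression of the dose-response curve.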

Data set [17] relates to Vero. The data set can be described thus: Cytotoxicity against african green monkey Vero cells after 48 hrs by sulforhodamine B assay. Format: cell-based. Conditions: chlorocebus sabaeus.
For data set [18], the system named is Vero. The data set can be described thus: Cytotoxicity against african green monkey Vero cells assessed as tumor growth inhibition after 48 hrs by sulforhodamine B assay. Format: cell-based. Conditions: chlorocebus sabaeus. The gist of the method: as §2

Values after ≈ are worked out from the molar mass of the structure shown.

For `CCCCCCCC/C=C\CCCCCCCC(=O)N1CCCCC1`, the GI50 (commonly the concentration at which growth is held to half of that of the control) with U-251 [1] came to 6.7 µg/mL (≈ 19.2 µM); in the data set on MCF7 [2] it was 7.6 µg/mL (≈ 21.7 µM); in the data set on NCI/ADR-RES [3], 7.7 µg/mL (≈ 22 µM); in the data set on 786-0 [4], 10.6 µg/mL (≈ 30.3 µM); with NCI-H460 [5] it was 23 µg/mL (≈ 65.8 µM); in [6], 8.7 µg/mL (≈ 24.9 µM). The compound further showed a GI50 in data set [7] of 9.3 µg/mL (≈ 26.6 µM). In addition, the median lethal concentration (LC50) (in general, the concentration that kills 50% of the test population) with HaCaT [8] came out at 7.7 µg/mL (≈ 22 µM). The TGI (as a rule, the concentration giving total growth inhibition) with U-251 [9] was found to be 25 µg/mL (≈ 71.5 µM); in the data set with MCF7 [10] it was 33.3 µg/mL (≈ 95.3 µM); with NCI/ADR-RES [11] it was 47.4 µg/mL (≈ 136 µM); with 786-0 [12], 40.7 µg/mL (≈ 116 µM); with NCI-H460 [13], 40.7 µg/mL (≈ 116 µM); in [14], 31.8 µg/mL (≈ 91 µM). Besides, the TGI in data set [15] stood at 35.4 µg/mL (≈ 101 µM); in the data set with HaCaT [16], 47.9 µg/mL (≈ 137 µM).
For `CCCCCC[C@@H](O)C/C=C\CCCCCCCC(=O)NCc1ccccc1`, the GI50 with U-251 [1] is 8.6 µg/mL (≈ 22.2 µM); in the data set on MCF7 [2], 37.8 µg/mL (≈ 97.5 µM); in the data set on NCI/ADR-RES [3], 8.6 µg/mL (≈ 22.2 µM); in the data set with 786-0 [4] it was 32.3 µg/mL (≈ 83.3 µM); in the data set on NCI-H460 [5], 32.3 µg/mL (≈ 83.3 µM); in [6], 123 µg/mL (≈ 316 µM). Besides, the GI50 in data set [7] stood at 31.6 µg/mL (≈ 81.5 µM). Moreover, in the data set on HaCaT [8], the 50% lethal concentration (LC50) was 30.8 µg/mL (≈ 79.5 µM). The TGI worked out at 47.5 µg/mL (≈ 123 µM) in the data set with U-251 [9]; 104 µg/mL (≈ 270 µM) in the data set with MCF7 [10]; 46.6 µg/mL (≈ 120 µM) with NCI/ADR-RES [11]; 71.5 µg/mL (≈ 184 µM) in the data set on 786-0 [12]; 179 µg/mL (≈ 461 µM) with NCI-H460 [13]; 123 µg/mL (≈ 316 µM) in data set [14]. Also, the TGI in data set [15] was 86 µg/mL (≈ 222 µM); in the data set with HaCaT [16], 66.5 µg/mL (≈ 172 µM).
With `CCCCCC[C@@H](O)C/C=C\CCCCCCCC(=O)N1CCCC1`, the GI50 is 1.5 µg/mL (≈ 4.27 µM) with U-251 [1]; 4.4 µg/mL (≈ 12.5 µM) in the data set on MCF7 [2]; 4 µg/mL (≈ 11.4 µM) with NCI/ADR-RES [3]; 4.1 µg/mL (≈ 11.7 µM) with 786-0 [4]; 6.9 µg/mL (≈ 19.6 µM) in the data set on NCI-H460 [5]; 6.2 µg/mL (≈ 17.6 µM) in data set [6]. This compound also came in with a GI50 in data set [7] of 4.3 µg/mL (≈ 12.2 µM). Moreover, the LC50 in the data set with Vero [17] amounted to 4 µg/mL (≈ 11.4 µM). Further, the TGI with U-251 [9] worked out at 4.4 µg/mL (≈ 12.5 µM); with MCF7 [10], 1.5 µg/mL (≈ 4.27 µM); in the data set with NCI/ADR-RES [11], 4 µg/mL (≈ 11.4 µM); in the data set with 786-0 [12] it was 6.9 µg/mL (≈ 19.6 µM); in the data set on NCI-H460 [13] it was 6.2 µg/mL (≈ 17.6 µM); in [14] it was 4.3 µg/mL (≈ 12.2 µM). The TGI in [15] worked out at 4.1 µg/mL (≈ 11.7 µM); with Vero [18], 6.8 µg/mL (≈ 19.3 µM).
Regarding `CCCCC/C=C\C/C=C\CCCCCCCC(=O)N[C@@H](C)c1ccccc1`, the GI50 in the data set on U-251 [1] is 0.7 µg/mL (≈ 1.82 µM); in the data set with MCF7 [2], 5.3 µg/mL (≈ 13.8 µM); with NCI/ADR-RES [3] it was 3 µg/mL (≈ 7.82 µM); in the data set on 786-0 [4], 3.2 µg/mL (≈ 8.34 µM); in the data set on NCI-H460 [5] it was 6.1 µg/mL (≈ 15.9 µM); in data set [6], 6.8 µg/mL (≈ 17.7 µM). In addition, in data set [7], the 50% growth inhibitory concentration (GI50) was determined as 3.5 µg/mL (≈ 9.12 µM). Further, in the data set on HaCaT [8], the LC50 is 1.3 µg/mL (≈ 3.39 µM). Also, the TGI with U-251 [9] amounted to 5.1 µg/mL (≈ 13.3 µM); in the data set on MCF7 [10], 38.6 µg/mL (≈ 101 µM); with NCI/ADR-RES [11], 16.4 µg/mL (≈ 42.8 µM); with 786-0 [12] it was 7.7 µg/mL (≈ 20.1 µM); with NCI-H460 [13], 38.9 µg/mL (≈ 101 µM); in [14], 7.7 µg/mL (≈ 20.1 µM). The TGI amounted to 20 µg/mL (≈ 52.1 µM) in [15] and 77.2 µg/mL (≈ 201 µM) in the data set on HaCaT [16].
On to `CCCCCCCCCCCCCCCC(=O)N1CCCC1`, for which the 50% growth inhibitory concentration (GI50) in the data set with U-251 [1] was 4.6 µg/mL (≈ 14.9 µM); with MCF7 [2], 4.6 µg/mL (≈ 14.9 µM); with NCI/ADR-RES [3], 4.6 µg/mL (≈ 14.9 µM); in the data set with 786-0 [4], 5.5 µg/mL (≈ 17.8 µM); with NCI-H460 [5], 5.9 µg/mL (≈ 19.1 µM); in [6], 4.7 µg/mL (≈ 15.2 µM). Moreover, the GI50 in [7] came to 6.3 µg/mL (≈ 20.4 µM). In the data set on HaCaT [8], this compound registered an LC50 of 4.8 µg/mL (≈ 15.5 µM). In addition, the TGI came out at 11.4 µg/mL (≈ 36.8 µM) in the data set with U-251 [9]; 13.2 µg/mL (≈ 42.6 µM) with MCF7 [10]; 30 µg/mL (≈ 96.9 µM) with NCI/ADR-RES [11]; 16.1 µg/mL (≈ 52 µM) with 786-0 [12]; 33.5 µg/mL (≈ 108 µM) in the data set with NCI-H460 [13]; 12.2 µg/mL (≈ 39.4 µM) in data set [14]. Moreover, the TGI is 22.9 µg/mL (≈ 74 µM) in data set [15] and 12.9 µg/mL (≈ 41.7 µM) in the data set on HaCaT [16].
As to `CCCCCCCC/C=C\CCCCCCCC(=O)NCc1ccccc1`, the 50% growth inhibitory concentration (GI50) in the data set on U-251 [1] was 55.4 µg/mL (≈ 149 µM); in the data set with MCF7 [2], 53.4 µg/mL (≈ 144 µM); with NCI/ADR-RES [3], 50.3 µg/mL (≈ 135 µM); with 786-0 [4], 104 µg/mL (≈ 281 µM); in the data set with NCI-H460 [5] it was 94.9 µg/mL (≈ 255 µM); in data set [6], 107 µg/mL (≈ 288 µM). In data set [7], this compound gave a GI50 of 103 µg/mL (≈ 278 µM). Moreover, the LC50 in the data set with HaCaT [8] was 92 µg/mL (≈ 248 µM). For the same compound, the TGI (with U-251 [9]; in the data set with MCF7 [10]; in the data set on NCI/ADR-RES [11]; in the data set on 786-0 [12]; in the data set on NCI-H460 [13]; in data set [14]) was over 250 µg/mL in each case. Moreover, the TGI (in data set [15]; in the data set on HaCaT [16]) was over 250 µg/mL throughout.

For the origin of these results see ChEMBL document CHEMBL3392966, “Antiproliferative activity of synthetic fatty acid amides from renewable resources” (Bioorg Med Chem, 2015).
